Measurements from PubChem BioAssay AID602403 (The Scripps Research Institute Molecular Screening Center, 2012).
The source made the active and inactive calls.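 How the source made its calls: active means inhibition of the enzyme-probe labelling of at least 50% at one fixed dose; inactive means inhibition below 50%.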

Target: Diacylglycerol lipase-alpha (Mus musculus) (UniProt Q6WQJ1)
Assay: mouse DAGLa inhibition, late-stage follow-up, selectivity assay for DAGLb inhibitor project, biochemical, gel-based competitive ABPP, recombinant, fluorescence (AID 602403)
Details: HEK293T membrane mouse DAGLa, at 0.4 µM, hits give high values
In short: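 Assay system – membrane proteome of 293T HEK cells transiently overexpressing mouse DAGLa · Medium – Dulbecco's phosphate-buffered saline (DPBS) · Also added – HT-01 probe, 1 µM · Timing – compound pre-incubation 30 min, probe labeling 30 min, both 37 °C · Technique – in-gel fluorescence after SDS-PAGE · Measure – % inhibition from band IOD · Benchmarks – DMSO high, blank-gel background low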

Chain of Diacylglycerol lipase-alpha (Mus musculus) (Q6WQJ1 whole entry, looked up): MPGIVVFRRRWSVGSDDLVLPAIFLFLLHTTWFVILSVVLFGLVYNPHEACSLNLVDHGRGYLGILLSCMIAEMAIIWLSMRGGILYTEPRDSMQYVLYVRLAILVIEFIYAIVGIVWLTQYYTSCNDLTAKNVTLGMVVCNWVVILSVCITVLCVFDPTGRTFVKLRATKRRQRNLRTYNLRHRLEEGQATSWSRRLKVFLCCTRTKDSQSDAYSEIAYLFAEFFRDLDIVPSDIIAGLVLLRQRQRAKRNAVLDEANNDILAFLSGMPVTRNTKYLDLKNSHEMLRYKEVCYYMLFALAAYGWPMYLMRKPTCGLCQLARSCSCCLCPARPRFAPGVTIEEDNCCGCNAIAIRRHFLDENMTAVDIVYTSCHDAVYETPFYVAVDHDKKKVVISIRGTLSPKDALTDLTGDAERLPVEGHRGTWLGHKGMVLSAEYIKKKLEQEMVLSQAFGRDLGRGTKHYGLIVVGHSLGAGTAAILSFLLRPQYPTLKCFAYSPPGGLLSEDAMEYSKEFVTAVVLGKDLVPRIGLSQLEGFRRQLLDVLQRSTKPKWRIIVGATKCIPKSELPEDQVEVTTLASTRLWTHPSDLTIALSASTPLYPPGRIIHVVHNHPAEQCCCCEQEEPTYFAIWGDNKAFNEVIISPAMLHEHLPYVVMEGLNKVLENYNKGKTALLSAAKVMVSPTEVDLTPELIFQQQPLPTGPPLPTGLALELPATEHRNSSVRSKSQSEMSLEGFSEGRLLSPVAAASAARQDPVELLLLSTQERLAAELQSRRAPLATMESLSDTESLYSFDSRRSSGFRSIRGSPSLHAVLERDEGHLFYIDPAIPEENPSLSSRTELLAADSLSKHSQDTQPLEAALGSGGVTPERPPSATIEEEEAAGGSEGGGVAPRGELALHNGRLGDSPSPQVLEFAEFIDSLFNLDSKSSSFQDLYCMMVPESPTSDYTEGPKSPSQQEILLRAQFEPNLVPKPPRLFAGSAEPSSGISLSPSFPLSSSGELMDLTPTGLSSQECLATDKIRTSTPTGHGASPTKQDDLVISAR

| Structure (SMILES) | inhibition |
| --- | --- |
| COc1ccccc1-c1ccc(-c2cn(C(=O)N3CCCCC3Cc3ccccc3)nn2)cc1 (stereo not drawn) | 40% (inactive) |
| COc1ccc(-c2ccc(-c3cn(C(=O)N4CCCCC4c4ccccc4)nn3)cc2)cc1 (stereo not drawn) | 0% (inactive) |
| O=C(N1CCCCC1Cc1ccccc1)n1cc(-c2ccc(OC(F)(F)F)cc2)nn1 (stereo not drawn) | 50% (active) |
